High-throughput results as filed in PubChem BioAssay.
MOR-DOR inv ag – inverse agonist of human OPRM1-OPRD1 heterodimerization. P35372+P41143. cell-based MOR-DOR heterodimer luminescence, inverse agonism. inhibition, % at 9.3 µM. 340,000 tested, 0.21% active; in the data active = inhibition above about 22%, passing the limit was not always enough;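 note: 0% = cells with DMSO and 100% = wells without cells with DMSO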
HTR5A ag – counter-screen for OPRM1-OPRD1 agonists: human HTR5A agonism. P47898. HTR5A agonist assay, luminescence, cell-based. activation, % at 9.3 µM. 340,000 tested, 0.61% active; in the data active = activation mostly above about 9.5%, no sharp cut-off; inactive = mostly below about 7.6%;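 note: 0% = cells with vehicle only and 100% = reference agonist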
MC4R antag cAMP – blocks human MC4R cAMP signaling; MC4R-expressing cells, MTII-stimulated cAMP, LANCE TR-FRET; 360,000 tested, 0.48% active; inhibition, % at 6.5 µM; P32245;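 active = inhibition above its plate's cutoff, the mean of tested wells on that plate plus 3 SD, cut at about 29% in these data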;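 note: 0% = Melanotan II alone and 100% = Melanotan II plus saturating MCL0020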
Target sequence (P32245 whole entry, looked up): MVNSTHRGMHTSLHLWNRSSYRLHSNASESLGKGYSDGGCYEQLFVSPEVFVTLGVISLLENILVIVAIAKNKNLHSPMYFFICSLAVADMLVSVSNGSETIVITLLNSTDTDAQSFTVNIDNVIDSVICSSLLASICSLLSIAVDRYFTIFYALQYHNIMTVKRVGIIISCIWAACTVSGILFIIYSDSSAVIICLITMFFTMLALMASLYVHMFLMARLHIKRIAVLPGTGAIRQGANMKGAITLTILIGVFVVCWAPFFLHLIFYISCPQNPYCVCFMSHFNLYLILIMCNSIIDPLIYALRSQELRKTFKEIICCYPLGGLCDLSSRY
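Material – human MC4R-expressing U2OS cells · Repeats – no replicates · Detection – TR-FRET with Eu-cAMP and labeled anti-cAMP, 671 nm · Times – compound 30 min, challenge 1 h, detection 1 h · Compound – single nominal compound dose of 6.5 µM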
MC4R barr agon – human MC4R agonism via beta-arrestin; P32245; U2OS MC4R beta-arrestin complementation, luminescence; percent of melanotan II response, DMSO zero; activation, % at 8.9 µM; 360,000 tested, 0.98% active;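 active = activation above a per-plate cutoff, the mean activation of sample wells on that plate plus 3 SD, cut at about 8% in these data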
HTR5A inv ctr – inverse agonist of human HTR5A in OPRM1-OPRD1 counter-screen. P47898. HTR5A cell line, luminescence, inverse agonism. inhibition, % at 9.3 µM. 340,000 tested, 0.083% active; in the data active = inhibition mostly above about 23%, no sharp cut-off; inactive = mostly below about 18%;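 note: 0% = cells with DMSO and 100% = no-cell wells with DMSO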
MOR-DOR ag – agonists of human mu-delta opioid receptor heterodimerization; cells, OPRM1-OPRD1 heterodimerization, luminescence; activation, % at 9.3 µM; P35372+P41143; 340,000 tested, 0.3% active; in the data active = activation above about 18%;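 note: 0% = vehicle-treated cells and 100% = reference agonist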
* = called active by the depositor; . = no result shown. Rows were chosen to be rich in hits. Some 2.4% of all compounds tested hit in one or more screens of this group.

SMILES | MOR-DOR inv ag | HTR5A ag | MC4R antag cAMP | MC4R barr agon | HTR5A inv ctr | MOR-DOR ag
C[N+](C)(C)CCC(=O)N1C/C(=C/c2ccccc2)C(=O)/C(=C\c2ccccc2)C1 | 10 | 1 | 5 | 0 | -5 | -2
Cc1nc2c(OCc3ccccc3)cccn2c1N(C)C(=O)C1CCCCC1 | . | . | 2 | -3 | . | .
NC(CCc1ccccc1)c1csc(NC(=O)Nc2cccc(C(F)(F)F)c2)n1 (stereo not drawn) | . | . | 11 | 8.8* | . | .
Cc1cc(C=O)c(C)n1-c1cc(C(=O)O)cc(C(=O)O)c1 | 19 | 2 | 14 | -2 | -27 | -4
CCCOc1ccc(C(=O)NNC(=S)NC(=O)c2cc(-c3ccc(Cl)cc3)nc3ccccc23)cc1 | 61* | -22 | -7 | -11 | 75* | -11
Cc1ccc(C(=O)NC(=S)NCC(=O)c2ccccc2)cc1 | 8 | 1 | -6 | 11* | -24 | -1
COc1ccc(OC)c(C(=O)Nc2c(O)ccc3ccccc23)c1 | -5 | -4 | -3 | 1 | -8 | 1
C[C@H](CO)N1C[C@H](C)[C@H](CN(C)Cc2ccc(-c3ccccc3)cc2)Oc2ccc(NS(=O)(=O)c3ccccc3)cc2CC1=O | -24 | 14* | 13 | 1 | -23 | 4
C#CCOCCOCCOCCNc1nc(N2CCN(C(=O)CCCCCCCCCCNC(=O)[C@H](CCCCN)n3cc(CCO)nn3)CC2)nc(N2CCN(C(=O)CCCCCCCCCCNC(=O)[C@H](CCCN=C(N)N)n3cc(C[C@@H](C)CC)nn3)CC2)n1 | -15 | -2 | 78* | -2 | -9 | 3
Cc1c(C(=O)OC2CCCC2)[nH]c2c1C(=O)CC(c1ccco1)C2 (stereo not drawn) | -6 | 10* | -30 | -1 | -28 | 1
Cc1nc2c(C)c(C)c(C)c(C)c2nc1C | . | . | -1 | 2 | . | .
Cc1[nH]c(=S)c(C#N)c(C)c1Cc1ccccc1 | . | . | 17 | 2 | . | .
C/C(=N/N=C/c1ccccc1O)c1ccccc1O | 7 | 10* | 0 | 2 | -37 | -2
CCCN1CCN(CCCNC(=O)C(CC)n2nc(C)c3sc4ccccc4c3c2=O)CC1 (stereo not drawn) | 15 | 10* | 3 | -4 | 6 | -3
Cc1c(Nc2cc(Cl)c3nonc3c2[N+](=O)[O-])c(=O)n(-c2ccccc2)n1C | 46* | -13 | -23 | -6 | 33* | -9
CC(=O)c1ccc(Nc2nc(C(N)CC(C)C)cs2)cc1 (stereo not drawn) | . | . | 6 | -1 | . | .
O=C(CN1CCC(C(O)(c2ccccc2)c2ccccc2)CC1)Nc1cc(Cl)ccc1Cl | -15 | 3 | 32* | 8 | 0 | 3
COc1ccc(C(=O)NCCc2c[nH]c3ccccc23)cc1OC | 16 | -4 | 0 | -3 | -9 | -3
CCCOC(=O)c1ccc(Oc2cn[nH]c2-c2ccc(O)cc2O)cc1 | -22 | 11 | -4 | 9.5* | -22 | 4
CNC(=S)N1N=C(c2ccc(C)cc2)CC1c1ccc(Cl)cc1 (stereo not drawn) | -41 | -4 | 14 | -1 | 11 | 8
COc1ccc(Cl)cc1S(=O)(=O)n1ccnc1 | 12 | 9.2* | -1 | -3 | -34 | -3
CCCNC(=O)C1(C)CCN(Cc2ccc(Oc3ccccc3)cc2)C1 (stereo not drawn) | . | . | 5 | -2 | . | .
CCOC(=O)C1CCCN(CCc2ccccc2)C1 (stereo not drawn) | 3 | 0 | -3 | -2 | 6 | -1
O=C(CCl)N=c1sccn1Cc1ccc(Cl)cc1Cl | -384 | 53* | 21 | 12* | -4 | 77*
COc1ccc(-c2[nH]c(-c3ccc4c(c3)OCO4)nc2-c2ccccc2)cc1 | -14 | 7 | -2 | 0 | -19 | 3
SMILES | MOR-DOR inv ag | HTR5A ag | MC4R antag cAMP | MC4R barr agon | HTR5A inv ctr | MOR-DOR ag
CN1CCN(C(=O)c2cc(COc3ccccc3)on2)[C@@H](c2ccccc2)C1 | 1 | 9.5* | 9 | -4 | -17 | 0
C#CCOCCOCCOCCNc1nc(N2CCN(C(=O)CCCCCCCCCCNC(=O)Cn3cc(C[C@@H](C)O)nn3)CC2)nc(N2CCN(C(=O)CCCCCCCCCCNC(=O)[C@H](CCCCN)n3cc(C[C@@H](C)CC)nn3)CC2)n1 | -42 | 4 | 32* | 1 | -36 | 8
CCC1=[N+](CC(=O)c2ccc(Br)cc2)CCn2c(C)ccc21 | -1 | 12* | 19 | 0 | -3 | 0
CCc1ccc2[nH]c(=O)c(CN(CCN(CC)CC)C(=S)NCc3ccco3)cc2c1 | -18 | 2 | 5 | 0 | -6 | 3
O=C(O)c1ccccc1OC(C(=O)Nc1cc(Cl)cc(Cl)c1)c1ccccc1 (stereo not drawn) | 1 | 2 | 2 | 9.3* | -6 | 0
COc1ccc(CNC(=O)COC(=O)/C=C/c2cccc(Cl)c2)cc1 | -4 | -1 | 12 | 8.3* | 3 | 1
C=CCn1c(N)c(C(=O)OC(C)CC)c2nc3ccccc3nc21 (stereo not drawn) | 12 | 0 | -1 | -2 | -33 | -2
O=C(Nc1c(C(=O)O)[nH]c2ccc(F)cc12)c1cccc(C(F)(F)F)c1 | 3 | 12* | 4 | 1 | -37 | -1
COc1ccc(CC(N)c2csc(NC(=O)Nc3cccc(C(F)(F)F)c3)n2)cc1 (stereo not drawn) | . | . | 2 | 0 | . | .
C=C1C(=O)OC2CC1C(OC(C)=O)CC(C)=CCCC(C)=CCCC2(C)O (stereo not drawn) | . | . | 3 | 1 | . | .
Cc1cc(C)c2sc(N(CCN(C)C)C(=O)CCS(=O)(=O)c3ccccc3)nc2c1 | -1 | 4 | 2 | 9.2* | 23 | 0
O=C(O)c1ccc2c(c1)S(=O)(=O)c1cc(N3CCN(c4ncccn4)CC3)ccc1C2=O | . | . | 5 | 0 | . | .
Cc1cc(C)c(S(=O)(=O)/N=C2/C=C(Sc3ncn[nH]3)C(=O)c3ccccc32)cc1C | -102 | 4 | 62* | -4 | -5 | 20*
Cc1ccc(Cl)c2sc(N3CCN(C(=O)c4ccco4)CC3)nc12 | -14 | 0 | 5 | 3 | 6 | 2
COc1cccc(C(=O)COc2ccc3c(C)cc(=O)oc3c2)c1 | -5 | -4 | 2 | 0 | 15 | 1
Cc1c(/C=N\NC(=O)c2csc3ccccc23)cnn1C | 3 | 11* | -5 | -1 | -50 | -1
CCOC(=O)Cc1cc(-c2ccc(O)cc2)nc2ccc3ccccc3c12 | -31 | 12 | -3 | 8.4* | -10 | 5
CC(C)(C)c1nc(C(C)(C)C)c(Br)c(=O)[nH]1 | -37 | 4 | 14 | 8 | -10 | 6
CCc1ccc(C(=O)COC(=O)c2ccc(-c3nnc(-c4ccccc4)o3)cc2)cc1 | 11 | -6 | -1 | -1 | 10 | -2
Cc1cccc(CCN=c2c([N+](=O)[O-])nn(-c3ccccc3)n2O)c1 | -31 | 9 | -6 | 2 | -23 | 6
